Laboratory results reported in ChEMBL document CHEMBL1629475, “Synthesis of new chalcone derivatives containing a rhodanine-3-acetic acid moiety with potential anti-bacterial activity” (2010).
≈ marks a conversion by molar mass, not a printed value. Calls of active or inactive are those of the source. No cut-off for these calls is given here.

Experiments:
Staphylococcus aureus [1] = experiment: Antibacterial activity against Staphylococcus aureus RN 4220 after 20 hrs by twofold serial dilution technique; format: functional; details: RN 4220, 20 h
Procedure, shortened: (§1)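 Inoculum was 10⁵ CFU/mL. MIC was read after 20 h at 37 °C. The MRSA and QRSA strains were multidrug-resistant clinical isolates. Oxacillin and norfloxacin served as positive controls.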

Staphylococcus aureus [2] = experiment: Antibacterial activity against Staphylococcus aureus KCTC 503 after 20 hrs by twofold serial dilution technique; format: functional; details: KCTC 503, 20 h; procedure, shortened: as §1
Staphylococcus aureus [3] = experiment: Antibacterial activity against Staphylococcus aureus KCTC 209 after 20 hrs by twofold serial dilution technique; format: functional; details: KCTC 209, 20 h; procedure, shortened: as §1
Streptococcus mutans [4] = experiment: Antibacterial activity against Streptococcus mutans KCTC 3065 after 20 hrs by twofold serial dilution technique; format: functional; details: KCTC 3065, 20 h
Procedure, shortened: (§2)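 Inoculum was 10⁵ CFU/mL, and MIC was read after incubation at 37 °C for 20 h. Oxacillin and norfloxacin were the positive controls.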

Streptococcus mutans [5] = experiment: Antibacterial activity against Streptococcus mutans KCTC 3289 after 20 hrs by twofold serial dilution technique; format: functional; details: KCTC 3289, 20 h; procedure, shortened: as §2
Escherichia coli [6] = experiment: Antibacterial activity against Escherichia coli 1924 after 20 hrs by twofold serial dilution technique; format: functional; details: Escherichia coli, 1924, 20 h; procedure, shortened: as §1
Escherichia coli [7] = experiment: Antibacterial activity against Escherichia coli 1356 after 20 hrs by twofold serial dilution technique; format: functional; details: Escherichia coli, 1356, 20 h; procedure, shortened: as §1
Escherichia coli [8] = experiment: Antibacterial activity against Escherichia coli 1356 at 64 ug/ml; format: functional, organism-based
Escherichia coli [9] = experiment: Antibacterial activity against Escherichia coli 1924 at 64 ug/ml; format: functional, organism-based
Staphylococcus aureus [10] = experiment: Antibacterial activity against Staphylococcus aureus MRSA CCARM 3167 after 20 hrs by twofold serial dilution technique; format: functional; details: MRSA CCARM 3167, 20 h; procedure, shortened: as §1
Staphylococcus aureus [11] = experiment: Antibacterial activity against Staphylococcus aureus MRSA CCARM 3506 after 20 hrs by twofold serial dilution technique; format: functional; details: MRSA CCARM 3506, 20 h; procedure, shortened: as §1
Staphylococcus aureus [12] = experiment: Antibacterial activity against Staphylococcus aureus QRSA CCARM 3505 after 20 hrs by twofold serial dilution technique; format: functional; details: QRSA CCARM 3505, 20 h; procedure, shortened: as §1
Staphylococcus aureus [13] = experiment: Antibacterial activity against Staphylococcus aureus QRSA CCARM 3519 after 20 hrs by twofold serial dilution technique; format: functional; details: QRSA CCARM 3519, 20 h; procedure, shortened: as §1

SMILES | MIC (Staphylococcus aureus [1]) [µg/mL] | MIC (Staphylococcus aureus [2]) [µg/mL] | MIC (Staphylococcus aureus [3]) [µg/mL] | MIC (Streptococcus mutans [4]) [µg/mL] | MIC (Streptococcus mutans [5]) [µg/mL] | MIC (Escherichia coli [6]) [µg/mL] | MIC (Escherichia coli [7]) [µg/mL] | Activity (Escherichia coli [8]) | Activity (Escherichia coli [9]) | MIC (Staphylococcus aureus [10]) [µg/mL] | MIC (Staphylococcus aureus [11]) [µg/mL] | MIC (Staphylococcus aureus [12]) [µg/mL] | MIC (Staphylococcus aureus [13]) [µg/mL]
O=Cc1ccc(/C=C/C(=O)c2ccc(Cl)cc2Cl)cc1 | 64 (≈ 210 µM) | 64 (≈ 210 µM) | 64 (≈ 210 µM) | > 64 | > 64 | > 64 | > 64 | inactive | inactive | – | – | – | –
Cc1ccc(C(=O)/C=C/c2ccc(/C=C3/SC(=S)N(CC(=O)O)C3=O)cc2)c(C)c1 | 4 (≈ 9.14 µM) | 4 (≈ 9.14 µM) | 4 (≈ 9.14 µM) | 4 (≈ 9.14 µM) | 8 (≈ 18.3 µM) | > 64 | > 64 | inactive | inactive | 4 (≈ 9.14 µM) | 4 (≈ 9.14 µM) | 4 (≈ 9.14 µM) | 4 (≈ 9.14 µM)
COc1ccc(C(=O)/C=C/c2ccc(/C=C3/SC(=S)N(CC(=O)O)C3=O)cc2)cc1 | 64 (≈ 146 µM) | 64 (≈ 146 µM) | 64 (≈ 146 µM) | 64 (≈ 146 µM) | 64 (≈ 146 µM) | > 64 | > 64 | inactive | inactive | – | – | – | –
CCn1cc(C(=O)O)c(=O)c2cc(F)c(N3CCNCC3)cc21 [NORFLOXACIN] | 2 (≈ 6.26 µM) | 2 (≈ 6.26 µM) | 4 (≈ 12.5 µM) | 1 (≈ 3.13 µM) | 1 (≈ 3.13 µM) | 16 (≈ 50.1 µM) | 16 (≈ 50.1 µM) | – | – | 8 (≈ 25.1 µM) | 4 (≈ 12.5 µM) | > 64 | > 64
COCOc1ccc(C(=O)/C=C/c2ccc(/C=C3/SC(=S)N(CC(=O)O)C3=O)cc2)cc1 | > 64 | > 64 | > 64 | > 64 | > 64 | > 64 | > 64 | inactive | inactive | – | – | – | –
Cc1onc(-c2ccccc2)c1C(=O)N[C@@H]1C(=O)N2[C@@H]1SC(C)(C)[C@@H]2C(=O)O [OXACILLIN] | 1 (≈ 2.49 µM) | 1 (≈ 2.49 µM) | 1 (≈ 2.49 µM) | 1 (≈ 2.49 µM) | 1 (≈ 2.49 µM) | > 64 | > 64 | – | – | > 64 | > 64 | 1 (≈ 2.49 µM) | 1 (≈ 2.49 µM)
CC(=O)Nc1ccc(C(=O)/C=C/c2ccc(/C=C3/SC(=S)N(CC(=O)O)C3=O)cc2)cc1 | > 64 | > 64 | > 64 | > 64 | > 64 | > 64 | > 64 | inactive | inactive | – | – | – | –

The next lines start with results.

MIC (Staphylococcus aureus [1]) [µg/mL] | MIC (Staphylococcus aureus [2]) [µg/mL] | MIC (Staphylococcus aureus [3]) [µg/mL] | MIC (Streptococcus mutans [4]) [µg/mL] | MIC (Streptococcus mutans [5]) [µg/mL] | MIC (Escherichia coli [6]) [µg/mL] | MIC (Escherichia coli [7]) [µg/mL] | SMILES | Activity (Escherichia coli [8]) | Activity (Escherichia coli [9]) | MIC (Staphylococcus aureus [10]) [µg/mL] | MIC (Staphylococcus aureus [11]) [µg/mL] | MIC (Staphylococcus aureus [12]) [µg/mL] | MIC (Staphylococcus aureus [13]) [µg/mL]
> 64 | > 64 | > 64 | > 64 | > 64 | > 64 | > 64 | COCOc1cccc(C(=O)/C=C/c2ccc(/C=C3/SC(=S)N(CC(=O)O)C3=O)cc2)c1 | inactive | inactive | – | – | – | –
32 (≈ 78.1 µM) | 32 (≈ 78.1 µM) | 32 (≈ 78.1 µM) | 64 (≈ 156 µM) | 64 (≈ 156 µM) | > 64 | > 64 | O=C(O)CN1C(=O)/C(=C\c2ccc(/C=C/C(=O)c3ccccc3)cc2)SC1=S | inactive | inactive | – | – | – | –
64 (≈ 150 µM) | 64 (≈ 150 µM) | 64 (≈ 150 µM) | 64 (≈ 150 µM) | 64 (≈ 150 µM) | > 64 | > 64 | O=C(O)CN1C(=O)/C(=C\c2ccc(/C=C/C(=O)c3cccc(F)c3)cc2)SC1=S | inactive | inactive | – | – | – | –
64 (≈ 144 µM) | 64 (≈ 144 µM) | 64 (≈ 144 µM) | 64 (≈ 144 µM) | 64 (≈ 144 µM) | > 64 | > 64 | O=C(O)CN1C(=O)/C(=C\c2ccc(/C=C/C(=O)c3cccc(Cl)c3)cc2)SC1=S | inactive | inactive | – | – | – | –
64 (≈ 151 µM) | 64 (≈ 151 µM) | 64 (≈ 151 µM) | 64 (≈ 151 µM) | 64 (≈ 151 µM) | > 64 | > 64 | Cc1ccc(C(=O)/C=C/c2ccc(/C=C3/SC(=S)N(CC(=O)O)C3=O)cc2)cc1 | inactive | inactive | – | – | – | –
